Calls of active or inactive are those of the source. No cut-off for these calls is given here.
Key:
[1] = target: 5-hydroxytryptamine receptor 5A (Homo sapiens, UniProt P47898); test: Displacement of [3H]LSD from human recombinant 5HT5A receptor
[2] = Ratio of drug level in brain to blood in Sprague-Dawley rat at 3 mg/kg, po after 2 hrs; assay type: ADME, organism-based; parameters: dose 3 mg/kg, route oral
Outline: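 Rats dosed 3 mg/kg orally; total compound levels measured in brain and blood at 2, 4 and 8 h, brain/blood ratio derived. Mean ± SD of three rats.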

[3] = target: T1, 5-hydroxytryptamine receptor 1A (Homo sapiens, UniProt P08908); test: Binding affinity to human 5HT1A receptor
T1 sequence (P08908 whole entry): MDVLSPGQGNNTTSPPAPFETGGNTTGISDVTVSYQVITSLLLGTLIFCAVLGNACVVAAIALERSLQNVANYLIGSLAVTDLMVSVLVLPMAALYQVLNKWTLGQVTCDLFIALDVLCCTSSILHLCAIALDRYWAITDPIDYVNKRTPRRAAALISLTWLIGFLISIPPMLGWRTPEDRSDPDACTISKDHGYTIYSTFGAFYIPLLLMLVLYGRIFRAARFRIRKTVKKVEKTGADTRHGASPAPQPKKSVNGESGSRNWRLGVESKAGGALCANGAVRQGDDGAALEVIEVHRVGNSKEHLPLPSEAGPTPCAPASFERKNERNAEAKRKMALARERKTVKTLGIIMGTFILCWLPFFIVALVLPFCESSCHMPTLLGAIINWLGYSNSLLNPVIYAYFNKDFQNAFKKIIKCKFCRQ
Outline: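 CHO-cell membranes with human 5-HT1A were incubated with 0.25 nmol/L [3H]8-OH-DPAT (final) for 60 min at 27 °C. Buffer: 50 mM Tris-HCl, 10 mM MgSO4, 0.5 mM EDTA, 0.1% ascorbic acid, pH 7.4. Compound came from 270 μmol/L DMSO stock, diluted in buffer. Filtration was through GF/C presoaked in 0.3% polyethyleneimine, with two cold Tris washes. Run in duplicate or triplicate; percent inhibition of binding calculated.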

[4] = target: T2, 5-hydroxytryptamine receptor 3A (Homo sapiens, UniProt P46098); test: Binding affinity to human 5HT3 receptor
T2 sequence (P46098 whole entry): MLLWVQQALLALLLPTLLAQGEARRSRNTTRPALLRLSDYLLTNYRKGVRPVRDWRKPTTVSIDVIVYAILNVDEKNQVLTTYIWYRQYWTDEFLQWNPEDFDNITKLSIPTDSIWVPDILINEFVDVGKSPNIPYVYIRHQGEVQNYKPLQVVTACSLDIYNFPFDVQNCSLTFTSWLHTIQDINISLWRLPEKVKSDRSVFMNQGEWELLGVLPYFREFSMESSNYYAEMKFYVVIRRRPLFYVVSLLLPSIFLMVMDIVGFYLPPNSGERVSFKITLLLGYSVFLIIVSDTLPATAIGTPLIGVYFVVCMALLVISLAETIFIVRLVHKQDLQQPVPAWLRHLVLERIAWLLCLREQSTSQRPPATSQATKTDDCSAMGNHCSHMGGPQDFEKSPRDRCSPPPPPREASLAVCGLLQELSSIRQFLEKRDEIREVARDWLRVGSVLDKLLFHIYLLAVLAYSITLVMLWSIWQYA
Outline: (§1)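 HEK-293 membranes expressing human 5-HT3 were incubated with 0.5 nmol/L [3H]BRL-43694 (final) for 60 min at 25 °C. Buffer: 50 mM Tris-HCl, 5 mM MgCl2, 1 mM EDTA, pH 7.5. Compound came from 270 μmol/L DMSO stock, diluted in buffer. Filtration was through GF/B presoaked in 0.5% polyethyleneimine, with two cold Tris washes. Run in duplicate or triplicate; percent inhibition calculated.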

[5] = Drug level in Sprague-Dawley rat blood at 3 mg/kg, po after 8 hrs by HPLC analysis; assay type: ADME, organism-based; parameters: dose 3 mg/kg, route oral; details: whole blood, read-out: Drug uptake
Outline: (§2)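 Total compound concentration was measured in brain and blood at 2, 4 and 8 h after a single oral 3 mg/kg dose. Brain/blood ratio was also derived. Values are mean ± SD of three rats.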

[6] = target: Histamine H2 receptor (Homo sapiens, UniProt P25021); test: Displacement of [125I]APT from human recombinant histamine H2 receptor
Chain of Histamine H2 receptor (P25021 whole entry): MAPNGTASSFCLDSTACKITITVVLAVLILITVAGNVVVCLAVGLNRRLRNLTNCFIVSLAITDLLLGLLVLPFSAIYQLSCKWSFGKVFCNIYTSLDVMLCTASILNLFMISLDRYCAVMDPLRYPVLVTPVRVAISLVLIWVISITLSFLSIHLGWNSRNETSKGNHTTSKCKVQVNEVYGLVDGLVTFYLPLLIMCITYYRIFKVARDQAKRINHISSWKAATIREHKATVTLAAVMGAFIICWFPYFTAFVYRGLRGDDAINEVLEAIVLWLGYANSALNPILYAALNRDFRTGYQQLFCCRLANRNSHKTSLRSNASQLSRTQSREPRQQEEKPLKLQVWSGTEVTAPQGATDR

[7] = target: T3, 5-hydroxytryptamine receptor 1A (Homo sapiens) (UniProt P08908); test: Agonist activity at human cloned 5HT1A receptor expressed in CHO cells assessed as stimulation of [35S]GTPgammaS binding at 900 uL after 30 mins by liquid scintillation counting; assay type: functional, cell-based
T3 sequence (whole entry): T1 sequence (P08908 whole entry)
Outline: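 Membranes from CHO cells expressing human 5-HT1A were diluted in 20 mM HEPES/3 mM MgCl2/120 mM NaCl, pH 7.4. They were preincubated with 20 μM GDP and test drug for 20 min at 30 °C, then held on ice for 15 min. [35S]GTPγS (100 pM) was added for 30 min at 30 °C. Samples were filtered, washed with cold HEPES/MgCl2 buffer, and bound radioactivity counted; EC50 and Emax reported.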

[8] = target: D(2) dopamine receptor (Homo sapiens, UniProt P14416); test: Inhibition of human dopamine D2 receptor
Chain of D(2) dopamine receptor (P14416 whole entry): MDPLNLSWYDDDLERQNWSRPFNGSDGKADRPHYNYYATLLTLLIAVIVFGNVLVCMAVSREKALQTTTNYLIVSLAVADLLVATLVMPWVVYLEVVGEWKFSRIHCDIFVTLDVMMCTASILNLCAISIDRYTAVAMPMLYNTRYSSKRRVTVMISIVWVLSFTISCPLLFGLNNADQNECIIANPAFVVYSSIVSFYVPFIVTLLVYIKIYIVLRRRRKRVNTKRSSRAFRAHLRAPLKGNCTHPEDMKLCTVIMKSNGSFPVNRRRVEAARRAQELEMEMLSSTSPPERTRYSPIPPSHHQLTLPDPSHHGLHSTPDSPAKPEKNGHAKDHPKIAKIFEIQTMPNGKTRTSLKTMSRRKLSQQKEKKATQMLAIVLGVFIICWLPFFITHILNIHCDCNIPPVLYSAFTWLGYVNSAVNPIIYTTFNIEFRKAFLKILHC

[9] = target: T2, 5-hydroxytryptamine receptor 3A; test: Displacement of [3H]BRL-43694 from human 5HT3 receptor expressed in HEK293 cells by liquid scintillation counting; assay type: cell-based; outline: as §1
[10] = target: 5-hydroxytryptamine receptor 1B (Rattus norvegicus, UniProt P28564); test: Displacement of [125I]CYP from rat cerebral cortex 5HT1B receptor in presence of 30 uM propranolol; assay type: tissue-based
Chain of 5-hydroxytryptamine receptor 1B (P28564 whole entry): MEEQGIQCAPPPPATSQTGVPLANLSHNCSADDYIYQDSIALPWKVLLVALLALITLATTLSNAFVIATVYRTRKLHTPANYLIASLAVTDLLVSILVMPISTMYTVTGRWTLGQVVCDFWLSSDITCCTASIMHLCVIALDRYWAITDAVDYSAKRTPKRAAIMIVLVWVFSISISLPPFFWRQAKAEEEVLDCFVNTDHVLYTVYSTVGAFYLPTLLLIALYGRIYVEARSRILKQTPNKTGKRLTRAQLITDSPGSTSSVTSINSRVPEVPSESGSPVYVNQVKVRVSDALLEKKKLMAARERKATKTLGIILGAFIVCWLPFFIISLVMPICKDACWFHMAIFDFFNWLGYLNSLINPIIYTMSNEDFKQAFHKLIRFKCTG

[11] = test system: Rattus norvegicus; test: Reduction in wrap restraint stress-induced defecation in rat diarrhea-predominant irritable bowel syndrome model at 1 to 10 mg/kg, po administered 1 hr prior to induction of stress; assay type: functional, organism-based
Outline: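 Lightly anesthetized rats had upper bodies wrapped with adhesive tape, then returned to observation cages; feces counted 1 h after wrapping. Compound or vehicle given orally 1 h before restraint; unwrapped animals as normal group. n = 8 per group, mean (SD); Wilcoxon and nonparametric Dunnett's tests.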

[12] = Drug level in Sprague-Dawley rat blood at 3 mg/kg, po after 2 hrs by HPLC analysis; assay type: ADME, organism-based; parameters: dose 3 mg/kg, route oral; details: whole blood, read-out: Drug uptake; outline: as §2
[13] = test system: Rattus norvegicus; test: Induction of 5HT1A receptor-mediated lower lip retraction behavior in rat at 10 mg/kg, iv after 30 mins; assay type: functional, organism-based; parameters: dose 10 mg/kg
Outline: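 Rats were conditioned to test procedures over 2 weeks and acclimated to the test cage for 1 h. Vehicle was saline containing diluted HCl. Lower lip retraction and flat body posture were scored on a 0–3 scale at 5, 10, 20 and 30 min after dosing.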

[14] = Displacement of [3H]DADLE from human recombinant delta2 opioid receptor
[15] = target: Adrenergic receptor alpha-2 (Rattus norvegicus, UniProt P22086+P19328+P22909); test: Inhibition of rat alpha2 adrenergic receptor
[16] = Drug level in Sprague-Dawley rat brain at 3 mg/kg, po after 8 hrs by HPLC analysis; assay type: ADME, organism-based; parameters: dose 3 mg/kg, route oral; details: read-out: Drug uptake; outline: as §2
[17] = target: Muscarinic acetylcholine receptor M1 (Homo sapiens, UniProt P11229); test: Displacement of [3H]pirenzepine from human recombinant muscarinic M1 receptor
Chain of Muscarinic acetylcholine receptor M1 (P11229 whole entry): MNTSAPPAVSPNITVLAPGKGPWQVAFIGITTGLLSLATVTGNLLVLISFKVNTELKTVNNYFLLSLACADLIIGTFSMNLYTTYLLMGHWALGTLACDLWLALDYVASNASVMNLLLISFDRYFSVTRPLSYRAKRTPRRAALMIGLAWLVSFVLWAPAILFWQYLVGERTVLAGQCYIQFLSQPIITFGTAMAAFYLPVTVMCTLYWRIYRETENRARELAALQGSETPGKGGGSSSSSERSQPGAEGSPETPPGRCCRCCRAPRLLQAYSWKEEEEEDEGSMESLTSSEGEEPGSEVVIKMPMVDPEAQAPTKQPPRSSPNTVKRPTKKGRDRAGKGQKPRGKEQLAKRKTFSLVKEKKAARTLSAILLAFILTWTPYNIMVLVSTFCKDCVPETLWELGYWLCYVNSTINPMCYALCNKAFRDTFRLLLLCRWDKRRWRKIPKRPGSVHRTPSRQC

[18] = target: T2, 5-hydroxytryptamine receptor 3A; test: Displacement of [3H]BRL-43694 from human recombinant 5HT3 receptor
[19] = target: Adrenergic receptor alpha-1 (Rattus norvegicus, UniProt P15823+P23944+P43140); test: Inhibition of rat alpha1 adrenergic receptor
[20] = target: Substance-K receptor (Homo sapiens, UniProt P21452); test: Displacement of [125I]NKA from human recombinant NK2 receptor
Chain of Substance-K receptor (P21452 whole entry): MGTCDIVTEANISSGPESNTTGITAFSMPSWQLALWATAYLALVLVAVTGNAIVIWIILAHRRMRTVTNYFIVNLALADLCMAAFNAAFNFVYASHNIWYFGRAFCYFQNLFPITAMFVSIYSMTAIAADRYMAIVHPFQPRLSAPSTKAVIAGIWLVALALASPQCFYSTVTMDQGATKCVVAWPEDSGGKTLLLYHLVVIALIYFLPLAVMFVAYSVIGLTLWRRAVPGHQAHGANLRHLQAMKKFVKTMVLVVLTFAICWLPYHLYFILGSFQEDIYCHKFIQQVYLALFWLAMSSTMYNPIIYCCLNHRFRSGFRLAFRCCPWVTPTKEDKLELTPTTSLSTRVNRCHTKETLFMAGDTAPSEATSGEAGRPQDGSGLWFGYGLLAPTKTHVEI

Chain of 5-hydroxytryptamine receptor 5A (P47898 whole entry): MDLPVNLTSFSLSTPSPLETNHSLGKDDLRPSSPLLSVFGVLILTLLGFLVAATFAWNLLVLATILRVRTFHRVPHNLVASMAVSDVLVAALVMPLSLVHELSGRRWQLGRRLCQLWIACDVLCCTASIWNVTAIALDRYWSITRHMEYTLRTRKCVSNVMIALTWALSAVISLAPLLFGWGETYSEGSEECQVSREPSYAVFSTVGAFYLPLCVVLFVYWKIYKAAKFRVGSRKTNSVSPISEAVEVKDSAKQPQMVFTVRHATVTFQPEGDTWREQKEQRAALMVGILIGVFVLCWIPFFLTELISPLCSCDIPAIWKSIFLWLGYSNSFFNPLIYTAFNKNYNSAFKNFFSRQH

IC50 [1]: > 1000 nM
Kp at 2 h [2]: 2.56
Ki [3]: 0.701 nM
Ki [4]: 4.72 nM
concentration at 8 h [5]: 9.97 nM
IC50 [6]: > 1000 nM
Emax [7]: 99.8%
IC50 [8]: > 100 nM
IC50 [9]: 8.9 nM
IC50 [10]: > 1000 nM
concentration at 2 h [12]: 66.5 nM
IC50 [14]: > 1000 nM
IC50 [15]: > 100 nM
concentration at 8 h [16]: 56.4 nM
IC50 [17]: > 1000 nM
IC50 [18]: > 8.93 nM
IC50 [19]: > 100 nM
IC50 [20]: > 1000 nM
Compound: Nn1c(CCCCN2CCN(c3ccc4ccccc4n3)CC2)nc2c(c1=O)CCCC2
inhibition [11]: Active
Activity [13]: Active
